Measurements: ChEMBL document CHEMBL1671746, “TelA contributes to the innate resistance of Listeria monocytogenes to nisin and other cell wall-acting antibiotics” (2010)
In brackets after ≈: the same amount, converted by molar mass. Bridge positions count the residues as written; N and C are the ends. Square brackets hold non-standard residues; d marks the D form. Peptide text beside a SMILES is read from it. * marks the point of attachment. Ileψ(thiazoline)Cys = CC[C@H](C)[C@H](N)C1=N[C@H](C(=O)*)CS1; dOrn = NCCC[C@@H](N)C(=O)O

How the values were obtained:
Assay type in all cases: functional
Listeria monocytogenes [1] = assay: Antibacterial activity against 10^7 CFU/ml wild-type Listeria monocytogenes EGD-e Serovar 1/2a […] after 16 hrs by disk diffusion assay; conditions: read-out: IZ
Method in brief: (§1)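 Stationary-phase (16 h) cultures were diluted to 10^7 CFU/ml and swabbed onto TSA-YE. 6-mm disks carrying a single antibiotic were laid on the agar. Zones of inhibition were measured after overnight (16 h) growth.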

Listeria monocytogenes [2] = assay: Antibacterial activity against 10^5 CFU/ml telA-deficient Listeria monocytogenes EGD-e Serovar 1/2a after 16 hrs by two fold serial dilution method
Method in brief: (§2)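 Broth microdilution in TSB-YE: 2-fold serial dilutions of antimicrobial mixed 1:1 with target cells at 10^5 CFU/ml. Incubated 20 h for HPLC-purified nisin A, 16 h for other antimicrobials. MIC is the lowest concentration giving no visible growth. For nisin and gallidermin, the μg/ml value is converted from a μM value.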

Listeria monocytogenes [3] = assay: Antibacterial activity against 10^7 CFU/ml telA-deficient Listeria monocytogenes EGD-e Serovar 1/2a at 10 ug after 16 hrs by disk diffusion assay; conditions: read-out: IZ; method in brief: as §1
Listeria monocytogenes [4] = assay: Antibacterial activity against 10^5 CFU/ml wild-type Listeria monocytogenes EGD-e Serovar 1/2a after 16 hrs by two fold serial dilution method; method in brief: as §2
Listeria monocytogenes [5] = assay: Ratio of MIC wild-type Listeria monocytogenes EGD-e Serovar 1/2a to MIC for telA-deficient Listeria monocytogenes EGD-e Serovar 1/2a
Method in brief: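 Both MICs come from the TSB-YE 2-fold broth microdilution (10^5 CFU/ml; 20 h for purified nisin A, 16 h for others). The ratio compares the parent EGDe MIC with the ΔtelA MIC.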

Listeria monocytogenes [6] = assay: Antibacterial activity against 10^7 CFU/ml wild-type Listeria monocytogenes EGD-e Serovar 1/2a at 30 ug after 16 hrs by disk diffusion assay; conditions: read-out: IZ; method in brief: as §1
Listeria monocytogenes [7] = assay: Antibacterial activity against 10^7 CFU/ml telA-deficient Listeria monocytogenes EGD-e Serovar 1/2a at 30 ug after 16 hrs by disk diffusion assay; conditions: read-out: IZ; method in brief: as §1
Listeria monocytogenes [8] = assay: Antibacterial activity against 10^7 CFU/ml telA-deficient Listeria monocytogenes EGD-e Serovar 1/2a at 5 ug after 16 hrs by disk diffusion assay; conditions: read-out: IZ; method in brief: as §1
Listeria monocytogenes [9] = assay: Antibacterial activity against 10^7 CFU/ml wild-type Listeria monocytogenes EGD-e Serovar 1/2a at 5 ug after 16 hrs by disk diffusion assay; conditions: read-out: IZ; method in brief: as §1
Listeria monocytogenes [10] = assay: Antibacterial activity against 10^7 CFU/ml wild-type Listeria monocytogenes EGD-e Serovar 1/2a at 1 ug after 16 hrs by disk diffusion assay; conditions: read-out: IZ
Method in brief: (§3)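 Stationary-phase (16 h) cultures diluted to 10^7 CFU/ml and swabbed onto TSA-YE agar. Six-millimetre disks infused with antibiotic placed on plates. Inhibition zones measured after overnight (16 h) growth. Strains grown at 37°C in tryptic soy broth with yeast extract.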

Listeria monocytogenes [11] = assay: Antibacterial activity against 10^7 CFU/ml telA-deficient Listeria monocytogenes EGD-e Serovar 1/2a […] after 16 hrs by disk diffusion assay; conditions: read-out: IZ; method in brief: as §3

Compound	MIC (Listeria monocytogenes [2])	MIC (Listeria monocytogenes [4])	fold change (FC) (Listeria monocytogenes [5])	zone of inhibition at 30 µg/disc (Listeria monocytogenes [6])	zone of inhibition at 30 µg/disc (Listeria monocytogenes [7])	other results
CO/N=C(\C(=O)N[C@@H]1C(=O)N2C(C(=O)O)=C(COC(C)=O)CS[C@H]12)c1csc(N)n1 [CEFOTAXIME]	1 µg/mL (≈ 2.2 µM)	2 µg/mL (≈ 4.39 µM)	2	21.3 mm	23.7 mm	
COc1cccc(OC)c1C(=O)N[C@@H]1C(=O)N2[C@@H]1SC(C)(C)[C@@H]2C(=O)O [METHICILLIN]						zone of inhibition at 5 µg/disc (Listeria monocytogenes [8]): 26.7 mm; zone of inhibition at 5 µg/disc (Listeria monocytogenes [9]): 25.6 mm
Cc1onc(-c2ccccc2)c1C(=O)N[C@@H]1C(=O)N2[C@@H]1SC(C)(C)[C@@H]2C(=O)O [OXACILLIN]						zone of inhibition at 1 µg/disc (Listeria monocytogenes [10]): 10.7 mm; zone of inhibition at 1 µg/disc (Listeria monocytogenes [11]): 12.3 mm

Further lines, with some results ahead:

MIC (Listeria monocytogenes [2])	MIC (Listeria monocytogenes [4])	Compound	fold change (FC) (Listeria monocytogenes [5])	zone of inhibition at 30 µg/disc (Listeria monocytogenes [6])	zone of inhibition at 30 µg/disc (Listeria monocytogenes [7])	other results
128 µg/mL (≈ 90 µM)	256 µg/mL (≈ 180 µM)	CC[C@H](C)[C@H](N)C1=N[C@H](C(=O)N[C@@H](CC(C)C)C(=O)N[C@H](CCC(=O)O)C(=O)N[C@H](C(=O)N[C@H]2CCCCNC(=O)[C@H](CC(N)=O)NC(=O)[C@@H](CC(=O)O)NC(=O)[C@H](Cc3cnc[nH]3)NC(=O)[C@@H](Cc3ccccc3)NC(=O)[C@H]([C@@H](C)CC)NC(=O)[C@@H](CCCN)NC2=O)[C@@H](C)CC)CS1 [BACITRACIN] ({Ileψ(thiazoline)Cys}-L[dE]IK[dOrn]I[dF]H[dD]N; lactam 4-C)	2			zone of inhibition at 10 µg/disc (Listeria monocytogenes [1]): 12.5 mm; zone of inhibition at 10 µg/disc (Listeria monocytogenes [3]): 15.1 mm
1.44 µg/mL (≈ 3.39 µM)	2.87 µg/mL (≈ 6.76 µM)	CO/N=C(\C(=O)N[C@@H]1C(=O)N2C(C(=O)O)=C(COC(N)=O)CS[C@H]12)c1ccco1 [CEFUROXIME]	2	21.1 mm	24.4 mm	
0.246 µg/mL (≈ 0.114 µM)	1.97 µg/mL (≈ 0.91 µM)	C/C=C(/NC(=O)[C@H](CCCCN)NC(=O)[C@H](C)NC(=O)[C@H]1CS[C@@H](C)[C@@H](NC(=O)[C@H]2CSC[C@@H](NC(=O)[C@H](C)NC(=O)[C@@H](N)[C@@H](C)CC)C(=O)N[C@@H](CCCCN)C(=O)N[C@@H](Cc3ccccc3)C(=O)N[C@@H](CC(C)C)C(=O)N2)C(=O)N2CCC[C@H]2C(=O)NCC(=O)N1)C(=O)NCC(=O)N[C@@H]1CSC[C@H]2NC(=O)[C@H](Cc3ccc(O)cc3)NC(=O)[C@@H](CS/C=C/NC2=O)NC(=O)[C@H](CC(N)=O)NC(=O)[C@H](Cc2ccccc2)NC1=O [GALLIDERMIN]	8			
